Source: ChEMBL document CHEMBL2040734, “Benzothiazoles: search for anticancer agents” (2012)

How the values were obtained:
Format in all cases: functional
HT-29 = assay: Cytotoxicity against human HT-29 cells assessed as cell growth at 10 '-5 M after 48 hrs by sulforhodamine B assay; settings: HT-29, 48 h, read-out: Activity
Summary of the method: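 Primary one-dose screen across the NCI 60-line panel at 10 µM. Cells were grown in RPMI 1640 with 5% FBS and 2 mM L-glutamine and held 24 h before drug. Drug was diluted from a DMSO concentrate. Exposure was 48 h at 37 °C, 5% CO2. Cells were fixed with TCA and stained with SRB, with absorbance read at 515 nm. Percent growth was calculated against time-zero and untreated control.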

PC-3 = assay: Cytotoxicity against human PC3 cells assessed as cell growth at 100 uM after 48 hrs by sulforhodamine B assay; settings: PC-3, 48 h, read-out: Activity
TK-10 = assay: Cytotoxicity against human TK10 cells assessed as cell growth at 10 '-5 M after 48 hrs by sulforhodamine B assay; settings: TK-10, 48 h, read-out: Activity
NCI-H23 = assay: Cytotoxicity against human NCI-H23 cells assessed as cell growth at 0.1 uM after 48 hrs by sulforhodamine B assay; settings: NCI-H23, 48 h, read-out: Activity
BT-549 = assay: Cytotoxicity against human BT549 cells assessed as cell growth at 100 uM after 48 hrs by sulforhodamine B assay; settings: BT-549, 48 h, read-out: Activity
Summary of the method: (§1)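 NCI-60 five-dose screen. Cells were grown in RPMI 1640 with 5% FBS and 2 mM L-glutamine and preincubated 24 h. Compound (DMSO stock) was tested at 0.01, 0.1, 1, 10 and 100 µM for 48 h at 37 °C. Cells were fixed in situ with cold TCA (final 10%) and stained with 0.4% SRB. A515 was read, and percent growth was calculated against time-zero and control plates.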

HOP-62 = assay: Cytotoxicity against human HOP62 cells assessed as cell growth at 1 uM after 48 hrs by sulforhodamine B assay; settings: HOP-62, 48 h, read-out: Activity
Summary of the method: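 Five-dose NCI panel run at 0.01, 0.1, 1, 10 and 100 µM. Cells were in RPMI 1640 with 5% FBS and 2 mM L-glutamine, seeded at 5000–40,000 cells/well and pre-incubated 24 h. Drug was diluted from a DMSO stock into medium with 50 µg/ml gentamicin. Exposure was 48 h at 37 °C, 5% CO2. Cells were fixed with cold TCA and stained with 0.4% SRB, read at 515 nm. Percent growth came from time-zero, control and test absorbances.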

ACHN = assay: Cytotoxicity against human ACHN cells assessed as cell growth at 0.01 uM after 48 hrs by sulforhodamine B assay; settings: read-out: Activity; summary of the method: as §1
SNB-75 = assay: Cytotoxicity against human SNB75 cells assessed as cell growth at 100 uM after 48 hrs by sulforhodamine B assay; settings: SNB-75, 48 h, read-out: Activity
CCRF-CEM = assay: Cytotoxicity against human CCRF-CEM cells assessed as cell growth at 100 uM after 48 hrs by sulforhodamine B assay; settings: read-out: Activity
Summary of the method: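 CCRF-CEM suspension leukemia cells in RPMI 1640 with 5% FBS and 2 mM L-glutamine, plated 24 h before dosing. Five concentrations (0.01–100 µM) were applied from a DMSO stock for 48 h at 37 °C. Settled cells were fixed with 80% TCA (final 16%) and stained with SRB, with read-out at 515 nm. Percent growth was derived from time-zero and control absorbances.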

UO-31 = assay: Cytotoxicity against human UO31 cells assessed as cell growth at 0.1 uM after 48 hrs by sulforhodamine B assay; settings: UO-31, 48 h, read-out: Activity
SK-MEL-5 = assay: Cytotoxicity against human SK-MEL-5 cells assessed as cell growth at 0.1 uM after 48 hrs by sulforhodamine B assay; settings: SK-MEL-5, 48 h, read-out: Activity
SN12C = assay: Cytotoxicity against human SN12C cells assessed as cell growth at 10 '-5 M after 48 hrs by sulforhodamine B assay; settings: read-out: Activity
MCF7 = assay: Growth inhibition of human MCF7 cells after 48 hrs by sulforhodamine B assay; settings: MCF7, 48 h; for CC50: read-out: LC50 (the source's name)
Summary of the method: (§2)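 Adherent NCI-60 lines were grown in RPMI 1640 with 5% FBS and 2 mM L-glutamine, plated at 5000–40,000 cells/well and preincubated 24 h. They were then exposed to five concentrations (0.01–100 µM, from a DMSO stock) for 48 h at 37 °C, 5% CO2. Cells were fixed with cold TCA (10% final, 60 min, 4 °C) and stained with 0.4% SRB. Dye was solubilized in 10 mM Tris base and A515 read. GI50 was derived from time-zero, control and treated absorbances.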

SK-OV-3 = assay: Cytotoxicity against human SKOV3 cells assessed as cell growth at 0.1 uM after 48 hrs by sulforhodamine B assay; settings: SK-OV-3, 48 h, read-out: Activity
SK-MEL-28 = assay: Growth inhibition of human SK-MEL-28 cells after 48 hrs by sulforhodamine B assay; settings: SK-MEL-28, 48 h; summary of the method: as §2
DU-145 [1] = assay: Cytotoxicity against human DU145 cells assessed as cell growth at 0.01 uM after 48 hrs by sulforhodamine B assay; settings: DU-145, 48 h, read-out: Activity; summary of the method: as §1
SF-268 = assay: Cytotoxicity against human SF268 cells assessed as cell growth at 1 uM after 48 hrs by sulforhodamine B assay; settings: SF-268, 48 h, read-out: Activity
DU-145 [2] = assay: Growth inhibition of human DU145 cells after 48 hrs by sulforhodamine B assay; settings: DU-145, 48 h; for CC50: read-out: LC50 (the source's name); summary of the method: as §2
UACC-62 = assay: Cytotoxicity against human UACC62 cells assessed as cell growth at 100 uM after 48 hrs by sulforhodamine B assay; settings: UACC-62, 48 h, read-out: Activity
NCI/ADR-RES = assay: Cytotoxicity against human NCI/ADR-RES cells assessed as cell growth at 0.01 uM after 48 hrs by sulforhodamine B assay; settings: read-out: Activity
MDA-MB-435 = assay: Cytotoxicity against human MDA-MB-435 cells assessed as cell growth at 10 '-5 M after 48 hrs by sulforhodamine B assay; settings: MDA-MB-435, 48 h, read-out: Activity
A498 = assay: Cytotoxicity against human A498 cells assessed as cell growth at 0.1 uM after 48 hrs by sulforhodamine B assay; settings: A498, 48 h, read-out: Activity; summary of the method: as §1
NCI-H460 = assay: Cytotoxicity against human NCI-H460 cells assessed as cell growth at 100 uM after 48 hrs by sulforhodamine B assay; settings: NCI-H460, 48 h, read-out: Activity
Malme-3M = assay: Cytotoxicity against human MALME-3M cells assessed as cell growth at 10 uM after 48 hrs by sulforhodamine B assay; settings: read-out: Activity
T47D = assay: Cytotoxicity against human T47D cells assessed as cell growth at 10 uM after 48 hrs by sulforhodamine B assay; settings: read-out: Activity
KM12 = assay: Cytotoxicity against human KM12 cells assessed as cell growth at 10 uM after 48 hrs by sulforhodamine B assay; settings: KM12, 48 h, read-out: Activity

| Compound | growth at 10 µM (HT-29) [%] | growth at 100 µM (PC-3) [%] | growth at 10 µM (TK-10) [%] | growth at 0.1 µM (NCI-H23) [%] | growth at 100 µM (BT-549) [%] | growth at 1 µM (HOP-62) [%] | growth at 0.01 µM (ACHN) [%] | growth at 100 µM (SNB-75) [%] | growth at 100 µM (CCRF-CEM) [%] | growth at 0.1 µM (UO-31) [%] | growth at 0.1 µM (SK-MEL-5) [%] | growth at 10 µM (SN12C) [%] | GI50 (MCF7) [nM] | TGI (MCF7) [nM] | CC50 (MCF7) [nM] | growth at 0.1 µM (SK-OV-3) [%] | LC50 (SK-MEL-28) [nM] | TGI (SK-MEL-28) [nM] | growth at 0.01 µM (DU-145 [1]) [%] | growth at 1 µM (SF-268) [%] | further results |
| --- | --- | --- | --- | --- | --- | --- | --- | --- | --- | --- | --- | --- | --- | --- | --- | --- | --- | --- | --- | --- | --- |
| Cc1ccc2nc(Nc3c(C)cccc3C)sc2c1 | 9.15 | 56 | 61.3 | 92 | 73 | 66 | 97 | 32 | 83 | 97 | 92 | 50 | 1200 | > 100000 | > 100000 | 104 | > 100000 | > 100000 | 104 | 79 | GI50 (DU-145 [2]): > 100000 nM; TGI (DU-145 [2]): > 100000 nM; CC50 (DU-145 [2]): > 100000 nM; growth at 100 µM (UACC-62): 37%; growth at 0.01 µM (NCI/ADR-RES): 98%; growth at 10 µM (MDA-MB-435): -23.7%; growth at 0.1 µM (A498): 68%; growth at 100 µM (NCI-H460): 51%; growth at 10 µM (Malme-3M): 45%; growth at 10 µM (T47D): 60%; growth at 10 µM (KM12): 30% |
| Clc1cccc(Cl)c1Nc1nc2cccc(Cl)c2s1 | -67.6 | -74 | -35.7 | 83 | -48 | 67 | 99 | 4 | -12 | 56 | 90 | -71.5 | 811 | 2240 | 5370 | 99 | 6020 | 2960 | 106 | 62 | GI50 (SK-MEL-28): 1460 nM; GI50 (DU-145 [2]): 1410 nM; TGI (DU-145 [2]): 2750 nM; CC50 (DU-145 [2]): 5390 nM; growth at 100 µM (UACC-62): -94%; growth at 0.01 µM (NCI/ADR-RES): 99%; growth at 10 µM (MDA-MB-435): -55.9%; growth at 0.1 µM (A498): 67%; growth at 100 µM (NCI-H460): -39%; growth at 10 µM (Malme-3M): -84%; growth at 10 µM (T47D): -90%; growth at 10 µM (KM12): -96% |
